Series [1] in a line: Induction of thrombocytopenia in rat assessed as platelet count […] at 3 mg/kg, po administered daily for 10 days (reference value: […]). In kind it is organism-based. Particulars: in vivo, 240 h.
The next series has as its target CYP2C19 (Homo sapiens, UniProt P33261). The series can be described thus: Inhibition of human CYP2C19 at 10 uM. In kind it is ADME.
The nature of series [2]: Intrinsic clearance in human hepatocytes assessed per million cells. In kind it is ADME, cell-based, Hepatocyte. Particulars: read-out: CLH.
Another series addresses CYP2C8 (Homo sapiens, UniProt P10632). The series can be described thus: Inhibition of human CYP2C8 at 10 uM. In kind it is ADME.
The nature of series [3]: Toxicity in human MCF7:TAM1 cells xenografted ovariectomized athymic Nude-Foxn1 mouse assessed as adverse sign t at 50 mg/kg/day, po administered via gavage for 4 weeks. Particulars: in vivo, 672 h. The class given is organism-based. The gist of the method: (§1)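 MCF-7:TAM1 tumors established in 4–6-week-old female ovariectomized athymic nude mice (nude/Foxn1) given tamoxifen 1.5 mg/mouse daily. […] Body weight tracked against pretreatment, with overt toxicity signs observed. Vehicle and tamoxifen (1.5 mg/mouse/day po) groups as comparators.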
On the technique in general: In xenograft studies the graft and the host belong to different species.

A short description of series [4]: AUC in CD1 mouse at 30 mg/kg, po by LC-MS/MS analysis. Particulars: in vivo. The class given is ADME, organism-based. The gist of the method: (§2)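 HCl salt dosed to CD1 mice iv (1 mg/mL) or by oral gavage (3 mg/mL) in 30% PEG400/70% (10% HP-β-CD in water) (v/v). Blood sampled at 0, 0.0833 (iv only), 0.25, 0.5, 1, 2, 4, 8 and 24 h, n = 3 per time point. Plasma levels measured by LC/MS/MS.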

Series [5] can be described thus: Kinetic solubility of the compound in pH 7.4 PBS buffer. In kind it is physicochemical. Particulars: read-out: Kinetic_solubility. In a few lines:
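Kinetic solubility in PBS at pH 7.4, progesterone as reference compound. Run by a contract lab.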

The nature of series [6]: Tmax in CD1 mouse at 30 mg/kg, po by LC-MS/MS analysis. In kind it is ADME, organism-based. Particulars: in vivo. The gist of the method: (§3)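 HCl salt dosed to CD1 mice in 30% PEG400/70% (10% HP-β-CD in water) (v/v), at 1 mg/mL for iv (5 mg/kg) or 3 mg/mL for oral gavage (30 mg/kg). Blood sampled at 0, 0.0833 (iv only), 0.25, 0.5, 1, 2, 4, 8 and 24 h, n = 3 per time point. Plasma levels measured by LC/MS/MS.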

Series [7] can be described thus: Half life in CD1 mouse at 5 mg/kg, iv by LC-MS/MS analysis. The class given is ADME, organism-based. Particulars: in vivo. The gist of the method: as §2
A short description of series [8]: Volume of distribution at steady state in CD1 mouse at 5 mg/kg, iv by LC-MS/MS analysis. The class given is ADME, organism-based. Particulars: in vivo. In a few lines:
as §3

Series [9] in a line: Clearance in CD1 mouse at 5 mg/kg, iv by LC-MS/MS analysis. The class given is ADME, organism-based. Particulars: in vivo. In a few lines: as §2
The target in the next series is CYP1A2 (Homo sapiens, UniProt P05177). The series can be described thus: Inhibition of human CYP1A2 at 10 uM. In kind it is ADME.
CYP1A2, sequence (P05177 whole entry): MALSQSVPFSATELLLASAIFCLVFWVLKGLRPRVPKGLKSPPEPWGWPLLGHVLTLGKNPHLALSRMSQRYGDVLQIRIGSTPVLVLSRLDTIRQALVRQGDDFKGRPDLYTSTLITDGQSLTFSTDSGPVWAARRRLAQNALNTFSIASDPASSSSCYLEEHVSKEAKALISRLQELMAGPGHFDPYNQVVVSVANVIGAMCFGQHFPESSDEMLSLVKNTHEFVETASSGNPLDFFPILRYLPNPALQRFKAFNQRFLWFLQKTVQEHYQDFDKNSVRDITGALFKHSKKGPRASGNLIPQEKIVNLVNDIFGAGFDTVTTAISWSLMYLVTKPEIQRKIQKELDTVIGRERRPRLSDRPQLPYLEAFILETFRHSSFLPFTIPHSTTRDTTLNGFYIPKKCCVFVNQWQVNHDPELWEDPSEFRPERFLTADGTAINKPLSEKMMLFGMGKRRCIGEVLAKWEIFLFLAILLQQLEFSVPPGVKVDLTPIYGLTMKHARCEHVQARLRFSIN
The target in the next series is CYP2A6 (Homo sapiens, UniProt P11509). Description: Inhibition of human CYP2A6 at 10 uM. The class given is ADME.
CYP2A6, sequence (P11509 whole entry): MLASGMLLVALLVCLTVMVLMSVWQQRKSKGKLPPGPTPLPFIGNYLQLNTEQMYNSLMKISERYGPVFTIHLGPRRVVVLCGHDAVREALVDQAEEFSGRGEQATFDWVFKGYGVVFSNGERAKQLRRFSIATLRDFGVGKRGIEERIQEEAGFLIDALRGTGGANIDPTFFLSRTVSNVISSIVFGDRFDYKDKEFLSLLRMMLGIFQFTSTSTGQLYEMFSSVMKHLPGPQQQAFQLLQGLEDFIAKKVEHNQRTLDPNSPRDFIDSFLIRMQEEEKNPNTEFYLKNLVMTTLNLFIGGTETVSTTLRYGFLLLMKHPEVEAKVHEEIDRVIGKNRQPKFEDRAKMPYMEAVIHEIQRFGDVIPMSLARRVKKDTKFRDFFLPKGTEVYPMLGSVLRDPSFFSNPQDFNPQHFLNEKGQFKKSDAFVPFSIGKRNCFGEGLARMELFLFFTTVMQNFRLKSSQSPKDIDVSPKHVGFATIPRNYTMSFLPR
Series [10] in a line: Half life in human hepatocytes. The class given is ADME, cell-based, Hepatocyte.
Series [11] is described as follows: Induction of thrombocytopenia in Sprague-Dawley rat assessed as platelet count […] at 25 mg/kg, po administered via gavage daily for 10 days (reference value: […]). Particulars: in vivo, 240 h. In kind it is organism-based.
Series [12] is described as follows: Half life in CD1 mouse at 30 mg/kg, po by LC-MS/MS analysis. The class given is ADME, organism-based. Particulars: in vivo. The gist of the method:
as §2

In a further series the test system is MCF7:TAM1. Description: Antitumor activity against human MCF7:TAM1 cells xenografted in ovariectomized athymic Nude-Foxn1 mouse assessed as tumor growth inhibition at 30 mg/kg/day, po administered via gavage for 4 weeks relative to control. In kind it is functional. Particulars: 672 h, read-out: TGI. In a few lines: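 MCF-7:Tam1 tumours established in 4–6 week old female ovariectomized athymic nude mice given daily tamoxifen 1.5 mg/mouse. […] Fulvestrant 1 (mg/mouse)/week sc. Tumour volume measured weekly by calipers as length × width² × π/6.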

Series [13] in a line: AUC in CD1 mouse at 5 mg/kg, iv by LC-MS/MS analysis. In kind it is ADME, organism-based. Particulars: in vivo. The gist of the method:
as §2

The nature of series [14]: Cmax in CD1 mouse at 30 mg/kg, po by LC-MS/MS analysis. The class given is ADME, organism-based. Also noted: dose 30 mg/kg, route oral. Particulars: in vivo. In a few lines: as §2
The target in series [15] is Voltage-gated inwardly rectifying potassium channel KCNH2 (Homo sapiens, UniProt Q12809). The series can be described thus: Inhibition of human ERG stably expressed in HEK293 cells. The class given is cell-based. The gist of the method:
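hERG inhibition measured in HEK293 cells stably transfected with the hERG gene, IC50 determined, dofetilide as positive control. Run by a contract lab.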

The next series has as its target CYP3A4 (Homo sapiens, UniProt P08684). The series can be described thus: Inhibition of human CYP3A4 at 10 uM. The class given is ADME.
Series [16] in a line: Oral bioavailability in CD1 mouse at 30 mg/kg by LC-MS/MS analysis. In kind it is ADME, organism-based. Particulars: in vivo. The gist of the method:
as §3

The nature of series [17]: Protein binding in plasma (unknown origin). In kind it is ADME, cell-free. Particulars: human. In a few lines:
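Protein binding reported as percent bound, ketoconazole as reference compound. Run by a contract lab.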

The next series concerns the target CYP2C9 (Homo sapiens, UniProt P11712). The series can be described thus: Inhibition of human CYP2C9 at 10 uM. In kind it is ADME.
A further series deals with CYP2D6 (Homo sapiens, UniProt P10635). Description: Inhibition of human CYP2D6 at 10 uM. In kind it is ADME.
CYP2D6, sequence (P10635 whole entry): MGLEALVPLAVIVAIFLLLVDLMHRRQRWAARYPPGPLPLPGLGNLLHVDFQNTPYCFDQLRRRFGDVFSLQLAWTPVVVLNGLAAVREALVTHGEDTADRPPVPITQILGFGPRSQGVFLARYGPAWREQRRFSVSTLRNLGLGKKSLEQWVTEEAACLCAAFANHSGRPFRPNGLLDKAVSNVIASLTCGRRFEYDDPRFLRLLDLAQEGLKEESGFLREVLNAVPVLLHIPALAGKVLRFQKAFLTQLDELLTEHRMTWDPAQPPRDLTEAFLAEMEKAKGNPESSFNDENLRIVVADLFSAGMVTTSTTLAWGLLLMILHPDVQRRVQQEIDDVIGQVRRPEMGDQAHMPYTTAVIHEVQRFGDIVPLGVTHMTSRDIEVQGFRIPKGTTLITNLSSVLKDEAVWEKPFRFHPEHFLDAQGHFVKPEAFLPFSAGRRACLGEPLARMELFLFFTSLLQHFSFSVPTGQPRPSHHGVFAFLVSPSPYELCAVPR
Series [18] is described as follows: Toxicity in human MCF7:TAM1 cells xenografted ovariectomized athymic Nude-Foxn1 mouse assessed as effect on body weight at 50 mg/kg/day, po administered via gavage for 4 weeks. The class given is organism-based. Particulars: in vivo, 672 h. The gist of the method:
as §1

The structures appear in SMILES notation.

CYP3A4, sequence (P08684 whole entry): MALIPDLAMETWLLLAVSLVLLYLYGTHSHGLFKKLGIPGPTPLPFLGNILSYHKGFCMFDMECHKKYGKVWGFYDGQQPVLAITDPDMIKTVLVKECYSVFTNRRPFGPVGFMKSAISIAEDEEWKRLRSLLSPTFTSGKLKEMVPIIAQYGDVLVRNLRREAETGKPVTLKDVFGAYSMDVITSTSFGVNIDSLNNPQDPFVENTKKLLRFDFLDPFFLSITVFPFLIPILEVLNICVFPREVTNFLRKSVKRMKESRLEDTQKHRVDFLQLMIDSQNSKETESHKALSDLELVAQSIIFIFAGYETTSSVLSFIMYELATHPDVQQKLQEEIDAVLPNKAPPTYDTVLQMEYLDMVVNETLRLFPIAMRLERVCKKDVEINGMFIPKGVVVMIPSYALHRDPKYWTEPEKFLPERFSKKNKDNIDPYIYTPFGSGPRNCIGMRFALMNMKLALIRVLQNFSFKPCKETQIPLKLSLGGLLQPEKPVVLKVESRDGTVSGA
CYP2C9, sequence (P11712 whole entry): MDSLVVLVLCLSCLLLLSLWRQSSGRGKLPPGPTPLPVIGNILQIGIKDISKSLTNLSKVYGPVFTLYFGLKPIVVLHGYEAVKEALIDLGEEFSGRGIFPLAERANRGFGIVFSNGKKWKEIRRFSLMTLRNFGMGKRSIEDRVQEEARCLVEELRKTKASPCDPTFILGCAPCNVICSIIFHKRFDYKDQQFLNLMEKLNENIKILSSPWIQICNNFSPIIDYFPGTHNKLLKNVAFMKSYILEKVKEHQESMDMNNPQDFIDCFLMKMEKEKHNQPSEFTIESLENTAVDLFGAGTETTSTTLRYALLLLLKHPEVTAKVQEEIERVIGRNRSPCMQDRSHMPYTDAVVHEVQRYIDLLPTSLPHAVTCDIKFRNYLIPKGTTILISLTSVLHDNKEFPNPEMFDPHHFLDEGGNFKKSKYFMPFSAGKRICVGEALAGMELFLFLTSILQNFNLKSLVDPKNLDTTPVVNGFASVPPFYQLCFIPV
Voltage-gated inwardly rectifying potassium channel KCNH2, sequence (Q12809 whole entry): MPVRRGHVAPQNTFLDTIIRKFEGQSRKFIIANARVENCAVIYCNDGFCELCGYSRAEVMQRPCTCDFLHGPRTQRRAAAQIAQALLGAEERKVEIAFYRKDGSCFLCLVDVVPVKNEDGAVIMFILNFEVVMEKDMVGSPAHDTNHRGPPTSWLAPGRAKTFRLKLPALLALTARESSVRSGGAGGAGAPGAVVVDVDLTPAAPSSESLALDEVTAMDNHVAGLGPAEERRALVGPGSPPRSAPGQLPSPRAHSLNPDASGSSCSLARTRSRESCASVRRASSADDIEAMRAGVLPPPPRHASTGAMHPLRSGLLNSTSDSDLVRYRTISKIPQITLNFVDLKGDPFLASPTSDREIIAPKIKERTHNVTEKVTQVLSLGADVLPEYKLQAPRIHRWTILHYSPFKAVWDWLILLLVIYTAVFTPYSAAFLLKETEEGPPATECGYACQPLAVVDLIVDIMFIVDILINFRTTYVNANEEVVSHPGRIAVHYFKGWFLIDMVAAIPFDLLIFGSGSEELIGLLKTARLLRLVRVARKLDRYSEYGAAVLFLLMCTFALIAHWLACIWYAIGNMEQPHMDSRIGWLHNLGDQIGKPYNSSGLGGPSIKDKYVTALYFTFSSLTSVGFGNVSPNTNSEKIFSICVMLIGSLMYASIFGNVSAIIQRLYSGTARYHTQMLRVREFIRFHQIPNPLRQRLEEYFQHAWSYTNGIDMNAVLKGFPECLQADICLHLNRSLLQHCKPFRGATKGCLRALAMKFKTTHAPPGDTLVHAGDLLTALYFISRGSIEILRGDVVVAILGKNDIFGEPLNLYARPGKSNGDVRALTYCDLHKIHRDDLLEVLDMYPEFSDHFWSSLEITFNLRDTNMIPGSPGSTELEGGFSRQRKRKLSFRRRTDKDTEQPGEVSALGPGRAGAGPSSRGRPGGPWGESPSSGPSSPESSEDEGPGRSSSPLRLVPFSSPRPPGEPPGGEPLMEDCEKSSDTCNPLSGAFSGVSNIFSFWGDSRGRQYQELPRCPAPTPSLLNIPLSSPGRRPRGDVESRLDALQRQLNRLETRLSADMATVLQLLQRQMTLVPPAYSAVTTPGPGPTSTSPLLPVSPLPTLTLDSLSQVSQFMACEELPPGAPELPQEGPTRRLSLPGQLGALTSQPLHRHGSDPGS
CYP2C19, sequence (P33261 whole entry): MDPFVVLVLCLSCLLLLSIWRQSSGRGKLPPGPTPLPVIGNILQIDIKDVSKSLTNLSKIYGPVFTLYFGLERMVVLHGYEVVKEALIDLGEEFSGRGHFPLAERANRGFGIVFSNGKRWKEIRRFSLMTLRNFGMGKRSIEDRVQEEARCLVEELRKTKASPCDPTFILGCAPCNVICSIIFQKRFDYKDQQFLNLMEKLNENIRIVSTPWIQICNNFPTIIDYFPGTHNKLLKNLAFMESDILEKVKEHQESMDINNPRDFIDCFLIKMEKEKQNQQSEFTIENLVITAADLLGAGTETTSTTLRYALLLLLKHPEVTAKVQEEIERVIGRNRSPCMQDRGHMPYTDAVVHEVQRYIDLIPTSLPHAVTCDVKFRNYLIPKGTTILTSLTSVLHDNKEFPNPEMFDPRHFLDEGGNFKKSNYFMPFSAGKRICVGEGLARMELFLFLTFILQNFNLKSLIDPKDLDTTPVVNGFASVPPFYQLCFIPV
CYP2C8, sequence (P10632 whole entry): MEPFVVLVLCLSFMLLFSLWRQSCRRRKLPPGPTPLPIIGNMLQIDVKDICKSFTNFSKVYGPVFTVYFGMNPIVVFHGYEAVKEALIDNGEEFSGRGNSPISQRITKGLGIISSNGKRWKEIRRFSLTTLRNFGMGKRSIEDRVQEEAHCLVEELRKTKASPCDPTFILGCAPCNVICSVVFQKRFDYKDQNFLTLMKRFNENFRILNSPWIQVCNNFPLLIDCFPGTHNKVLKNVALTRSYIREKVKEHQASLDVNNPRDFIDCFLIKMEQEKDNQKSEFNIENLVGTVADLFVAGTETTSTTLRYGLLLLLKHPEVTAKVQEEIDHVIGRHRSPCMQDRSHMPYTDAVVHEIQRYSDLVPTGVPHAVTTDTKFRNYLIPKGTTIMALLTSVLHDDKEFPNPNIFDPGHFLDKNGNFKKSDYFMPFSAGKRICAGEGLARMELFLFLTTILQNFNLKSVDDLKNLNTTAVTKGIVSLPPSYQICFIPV

As to `CCS(=O)(=O)Nc1ccc(Oc2ccc(F)cc2F)c(-c2cn(C)c(=O)c3[nH]ccc23)c1` [MIVEBRESIB], the platelet count in series [1] was 173 10^3/µL.
In general, inhibition refers to the relative decrease from the control value, in per cent. Low readings indicate a response near the control, high ones a response far below the control. As usually defined, the AUC is the area under the concentration-time curve, a measure of exposure. The low end stands for less exposure, the high end for more exposure. In general, Tmax refers to the time from dosing to the highest level. What is called Vdss is the apparent volume that relates the amount in the body to the concentration in plasma or blood. A high value points to wide distribution into tissue. Broadly, the clearance is a measure of how efficiently the substance is removed, as volume per time. The low end stands for a low capacity for elimination, the high end for a high capacity for elimination. Usually Cmax stands for the peak of the concentration-time curve. Usually IC50 stands for the concentration at which inhibition is half-maximal. As for `CCS(=O)(=O)Nc1cc(-c2cn(C)c3c(=O)[nH]ccc23)cc2c1ccn2C(C)(c1ccccn1)c1ccccn1.Cl`, the inhibition at 10 µM turned out to be 31.8% on CYP2C19; 84.2% against CYP2C8; 2.29% against CYP1A2; 7.47% on CYP2A6; 50.6% at CYP3A4; 30.7% against CYP2C9. Further, at CYP2D6, the inhibition at 10 µM worked out at 14.5%. For the same compound, the hepatocyte CLint in series [2] was found to be 6.86 µL/min/1e6 cells. For the same compound, the Activity result in series [3] and in series [18] was “Non-Toxic” each time. Also, the AUC in series [4] is 9598 ng·h/mL; in series [13], 3208 ng·h/mL. In [5], the solubility kinetic came to 73.4 µM. Also, in series [6], the Tmax was determined as 0.25 h. For the same compound, the results for the t1/2 in [7], in series [10] and in [12] were 1.95 h, 3.37 h and 2.9 h, respectively. In addition, the Vdss in series [8] stood at 1.49 L/kg. This compound also registered a clearance in series [9] of 25.5 mL/min/kg. Also, in series [11], the platelet count is 1050 10^3/µL. Also, in the series with MCF7:TAM1, the inhibition in vivo at 30 mg/kg/day was determined as 106%. For the same compound, the Cmax in series [14] amounted to 3090 ng/mL. Further, in series [15], the IC50 amounted to 29.3 µM. Further, the F in series [16] was determined as 49%. The same compound displayed a PPB in [17] of 97.98%.

Source of the values: ChEMBL document CHEMBL4610112, “Novel Pyrrolopyridone Bromodomain and Extra-Terminal Motif (BET) Inhibitors Effective in Endocrine-Resistant ER+ Breast Cancer with Acquired Resistance to Fulvestrant and Palbociclib” (J Med Chem, 2020).
